Converted amounts (≈) assume the structure as drawn.
Columns and labels:
Plasmodium falciparum = assay: Antiplasmodial activity against Plasmodium falciparum D6; assay type: functional, organism-based
[1] = Cytotoxicity against mouse Hepa-1c1c7 cells; assay type: cell-based
How it was run: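 Mouse Hepa 1c1c7 hepatoma cells were cultured and assessed in the same system as the QR induction assay. IC50 was taken as the concentration causing half-maximal inhibition of cell viability.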

[2] = Chemopreventive index, ratio of IC50 for mouse Hepa-1c1c7 cells to drug level required to double specific NADPH:quinone reductase activity in mouse Hepa-1c1c7 cells; assay type: functional
How it was run: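 Cultured mouse hepatoma Hepa 1c1c7 cells treated with extracts, fractions or pure isolates. QR induction was expressed as CD, the concentration that doubles QR specific activity. IC50 was the concentration giving half-maximal inhibition of cell viability in the same cells. Index computed as IC50/CD. Sulforaphane served as positive control.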

SMILES	IC50 (Plasmodium falciparum) [µg/mL]	IC50 [1] [µg/mL]	Ratio [2]
COc1cc(O)c2c(c1)O[C@H](c1ccccc1)CC2=O (racemic) [PINOSTROBIN]		> 100	>111
COc1cc(O)c(C(=O)/C=C/c2ccccc2)c(OC)c1 [FLAVOKAWAIN B]		7.2 (≈ 25.3 µM)	
C[S+]([O-])CCCCN=C=S (stereo not drawn) [SULFORAPHANE]		2.07 (≈ 11.7 µM)	23.8

Second part, led by results:

IC50 (Plasmodium falciparum) [µg/mL]	SMILES	IC50 [1] [µg/mL]	Ratio [2]
< 5	C/C1=C\CC[C@](C)(O)/C=C/[C@H](C(C)C)CC1		
< 5	C=C1CC[C@@H](C(C)C)/C=C/[C@@](C)(O)CC[C@@H]1O		
< 5	CC(C)C1=CC[C@@]2(C)[C@H](O)CC[C@](C)(O)[C@@H]2C1 [OPLODIOL]		

From ChEMBL document CHEMBL1150130, “Activity-guided isolation of constituents of Renealmia nicolaioides with the potential to induce the phase II enzyme quinone reductase” (J Nat Prod, 2002)
